# Test results reported in ChEMBL document CHEMBL5724801, “EUbOPEN Chemogenomics Library - Multiplex” (2024).
# Several values for one entry are separate records, joined by “and”; a condition that tells them apart may be missing. Equal values may be shown once.
# Test system: U2OS
# Test: Multiplex assay against U2OS
# Format: toxicity, cell-based
# Settings: human
# In short: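 Live cells carried four stains from seeding: Hoechst33342, BioTracker Green Microtubule Cytoskeleton Dye, MitoTracker Red and Annexin V Alexa Fluor 680. They were imaged on a CQ1 microscope at 37°C and 5% CO2 after compound addition. Using CellPathfinder machine-learning gating, cells were split into Hoechst high-intensity objects or normal cells, normal cells into healthy, pyknosed or fragmented nuclei, and pyknosed cells into mitotic or apoptotic; tubulin, mitochondrial-mass and membrane-permeability phenotypes are per cents of healthy-nucleus cells.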
# [1] = 12 h, 1 µM, compound concentration 1 uM
# [2] = 12 h, 10 µM, compound concentration 10 uM
# [3] = 24 h, 1 µM, compound concentration 1 uM
# [4] = 24 h, 10 µM, compound concentration 10 uM
# [5] = 48 h, 1 µM, compound concentration 1 uM
# [6] = 48 h, 10 µM, compound concentration 10 uM
structure (smiles),measurement,setting,value
COc1c(C)cc(NC(=O)c2nn(Cc3ccc(F)cc3)c3c2CN(C(=O)c2ccc[nH]2)C[C@]3(C)C(N)=O)cc1C,Population Apoptotic (%),[1],65% and 83%
same,Population Fragmented Nuclei (%),[1],22% and 21%
same,Population Healthy Nuclei (%),[1],65% and 72%
same,Population Hoechst High Intensity Objects (%),[1],2%
same,Population Membrane Permeable-Phenotype (%),[1],8%
same,Population Mitochondria Different-Phenotype (%),[1],3% and 12%
same,Population Mitotic Cells (%),[1],34% and 16%
same,Population Normal (%),[1],97%
same,Population Pyknosed Nuclei (%),[1],12% and 6%
same,Population Tubulin-Different-Phenotype (%),[1],5% and 9%
same,Total Cell Count,[1],247 and 102
same,Population Apoptotic (%),[2],33% and 60%
same,Population Fragmented Nuclei (%),[2],26% and 11%
same,Population Healthy Nuclei (%),[2],43% and 66%
same,Population Hoechst High Intensity Objects (%),[2],9% and 8%
same,Population Membrane Permeable-Phenotype (%),[2],77% and 54%
same,Population Mitochondria Different-Phenotype (%),[2],90% and 97%
same,Population Mitotic Cells (%),[2],66% and 39%
same,Population Normal (%),[2],90% and 91%
same,Population Pyknosed Nuclei (%),[2],29% and 21%
same,Population Tubulin-Different-Phenotype (%),[2],95% and 100%
same,Total Cell Count,[2],223 and 119
same,Population Apoptotic (%),[3],67% and 61%
same,Population Fragmented Nuclei (%),[3],16% and 17%
same,Population Healthy Nuclei (%),[3],71% and 70%
same,Population Hoechst High Intensity Objects (%),[3],5% and 0%
same,Population Membrane Permeable-Phenotype (%),[3],8% and 7%
same,Population Mitochondria Different-Phenotype (%),[3],6% and 2%
same,Population Mitotic Cells (%),[3],32% and 38%
same,Population Normal (%),[3],94% and 99%
same,Population Pyknosed Nuclei (%),[3],12% and 11%
same,Population Tubulin-Different-Phenotype (%),[3],7% and 6%
same,Total Cell Count,[3],265 and 111
same,Population Apoptotic (%),[4],66% and 65%
same,Population Fragmented Nuclei (%),[4],26% and 13%
same,Population Healthy Nuclei (%),[4],41% and 53%
same,Population Hoechst High Intensity Objects (%),[4],12% and 7%
same,Population Membrane Permeable-Phenotype (%),[4],46% and 49%
same,Population Mitochondria Different-Phenotype (%),[4],92% and 91%
same,Population Mitotic Cells (%),[4],33% and 34%
same,Population Normal (%),[4],87% and 92%
same,Population Pyknosed Nuclei (%),[4],31% and 33%
same,Population Tubulin-Different-Phenotype (%),[4],94% and 91%
same,Total Cell Count,[4],216 and 123
same,Population Apoptotic (%),[5],79% and 84%
same,Population Fragmented Nuclei (%),[5],18% and 15%
same,Population Healthy Nuclei (%),[5],68% and 70%
same,Population Hoechst High Intensity Objects (%),[5],2% and 5%
same,Population Membrane Permeable-Phenotype (%),[5],4% and 9%
same,Population Mitochondria Different-Phenotype (%),[5],3% and 4%
same,Population Mitotic Cells (%),[5],20% and 15%
same,Population Normal (%),[5],97% and 94%
same,Population Pyknosed Nuclei (%),[5],13%
same,Population Tubulin-Different-Phenotype (%),[5],2% and 5%
same,Total Cell Count,[5],365 and 152
same,Population Apoptotic (%),[6],84% and 87%
same,Population Fragmented Nuclei (%),[6],31% and 22%
same,Population Healthy Nuclei (%),[6],24% and 47%
same,Population Hoechst High Intensity Objects (%),[6],17% and 9%
same,Population Membrane Permeable-Phenotype (%),[6],69% and 50%
same,Population Mitochondria Different-Phenotype (%),[6],85% and 81%
same,Population Mitotic Cells (%),[6],15% and 12%
same,Population Normal (%),[6],82% and 90%
same,Population Pyknosed Nuclei (%),[6],44% and 29%
same,Population Tubulin-Different-Phenotype (%),[6],90% and 80%
same,Total Cell Count,[6],212 and 150
COc1cc(C(=O)N2CC[C@@H](O)[C@@H](N)C2)cc2nc(-c3cc4ccccc4n3CC3CC3)n(C)c12.Cl,Population Apoptotic (%),[1],50% and 75%
same,Population Fragmented Nuclei (%),[1],32% and 15%
same,Population Healthy Nuclei (%),[1],53% and 75%
same,Population Hoechst High Intensity Objects (%),[1],4% and 1%
same,Population Membrane Permeable-Phenotype (%),[1],38% and 20%
same,Population Mitochondria Different-Phenotype (%),[1],16% and 18%
same,Population Mitotic Cells (%),[1],50% and 25%
same,Population Normal (%),[1],95% and 98%
same,Population Pyknosed Nuclei (%),[1],14% and 8%
same,Population Tubulin-Different-Phenotype (%),[1],29% and 15%
same,Total Cell Count,[1],223 and 92
same,Population Apoptotic (%),[2],68% and 56%
same,Population Fragmented Nuclei (%),[2],23% and 16%
same,Population Healthy Nuclei (%),[2],38% and 61%
same,Population Hoechst High Intensity Objects (%),[2],6% and 5%
same,Population Membrane Permeable-Phenotype (%),[2],75% and 79%
same,Population Mitochondria Different-Phenotype (%),[2],88% and 91%
same,Population Mitotic Cells (%),[2],31% and 44%
same,Population Normal (%),[2],93% and 94%
same,Population Pyknosed Nuclei (%),[2],37% and 22%
same,Population Tubulin-Different-Phenotype (%),[2],96% and 94%
same,Total Cell Count,[2],208 and 120
same,Population Apoptotic (%),[3],78% and 75%
same,Population Fragmented Nuclei (%),[3],28% and 18%
same,Population Healthy Nuclei (%),[3],54% and 69%
same,Population Hoechst High Intensity Objects (%),[3],3% and 2%
same,Population Membrane Permeable-Phenotype (%),[3],19% and 17%
same,Population Mitochondria Different-Phenotype (%),[3],14% and 18%
same,Population Mitotic Cells (%),[3],21% and 25%
same,Population Normal (%),[3],96% and 97%
same,Population Pyknosed Nuclei (%),[3],17% and 11%
same,Population Tubulin-Different-Phenotype (%),[3],12% and 17%
same,Total Cell Count,[3],243 and 109
same,Population Apoptotic (%),[4],84% and 71%
same,Population Fragmented Nuclei (%),[4],25% and 26%
same,Population Healthy Nuclei (%),[4],35% and 48%
same,Population Hoechst High Intensity Objects (%),[4],4%
same,Population Membrane Permeable-Phenotype (%),[4],57% and 50%
same,Population Mitochondria Different-Phenotype (%),[4],88% and 85%
same,Population Mitotic Cells (%),[4],15% and 28%
same,Population Normal (%),[4],95%
same,Population Pyknosed Nuclei (%),[4],38% and 25%
same,Population Tubulin-Different-Phenotype (%),[4],78% and 90%
same,Total Cell Count,[4],222 and 133
same,Population Apoptotic (%),[5],82% and 76%
same,Population Fragmented Nuclei (%),[5],23%
same,Population Healthy Nuclei (%),[5],61%
same,Population Hoechst High Intensity Objects (%),[5],2%
same,Population Membrane Permeable-Phenotype (%),[5],9% and 17%
same,Population Mitochondria Different-Phenotype (%),[5],5% and 11%
same,Population Mitotic Cells (%),[5],17% and 23%
same,Population Normal (%),[5],97%
same,Population Pyknosed Nuclei (%),[5],15% and 14%
same,Population Tubulin-Different-Phenotype (%),[5],5% and 12%
same,Total Cell Count,[5],304 and 149
same,Population Apoptotic (%),[6],88% and 92%
same,Population Fragmented Nuclei (%),[6],29% and 30%
same,Population Healthy Nuclei (%),[6],35%
same,Population Hoechst High Intensity Objects (%),[6],12% and 6%
same,Population Membrane Permeable-Phenotype (%),[6],47%
same,Population Mitochondria Different-Phenotype (%),[6],65% and 84%
same,Population Mitotic Cells (%),[6],11% and 7%
same,Population Normal (%),[6],87% and 93%
same,Population Pyknosed Nuclei (%),[6],35% and 34%
same,Population Tubulin-Different-Phenotype (%),[6],62% and 75%
same,Total Cell Count,[6],232 and 131
